Results from ChEMBL document CHEMBL1154114, “7-((4-Substituted)piperazin-1-yl) derivatives of ciprofloxacin: synthesis and in vitro biological evaluation as potential antitumor agents” (Bioorg Med Chem, 2009).
pIC50: −log10 of the molar value.

Columns and labels:
[1] = Antitumor activity against human U373MG cells after 5 days by MTT assay; type: functional, cell-based, U-373MG ATCC; settings: U373 MG, 120 h
Summary of the method: (§1)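 Five human cancer lines (prostate PC-3, glioblastoma U373-MG, colorectal LoVo, NSCLC A549, breast MCF-7) plated at 10⁴ to 3×10⁴ cells/mL depending on cell type, allowed 24 h to attach, then cultured 120 h with or without drug at nine concentrations. MTT reduction to formazan read at 570 nm (reference 630 nm).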

[2] = tested on: LoVo; experiment: Antitumor activity against human LoVo cells after 5 days by MTT assay; type: functional, cell-based; settings: 120 h; summary of the method: as §1
[3] = tested on: PC-3; experiment: Antitumor activity against human PC3 cells after 5 days by MTT assay; type: functional, cell-based; settings: PC-3, 120 h; summary of the method: as §1
[4] = tested on: A549; experiment: Antitumor activity against human A549 cells after 5 days by MTT assay; type: functional, cell-based; settings: A549, 120 h; summary of the method: as §1
[5] = Stability in phosphate buffer of pH 7.4 after 6 days; type: physicochemical; settings: read-out: Stability
Summary of the method: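 Compound dissolved at 1 mM in DMSO, diluted with phosphate buffer pH 7.4 to 1 mL, incubated sealed at 37 °C for 6 days. A t0 aliquot was held at 4 °C. HPLC with 280 nm detection and duplicate injections, with expected degradation products as references. Stability is taken as compound peak area over (compound + degradation product) peak area.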

[6] = tested on: MCF7; experiment: Antitumor activity against human MCF7 cells after 5 days by MTT assay; type: functional, cell-based; settings: MCF7, 120 h; summary of the method: as §1
[7] = tested on: CHO; experiment: Inhibition of verapamil-resistant CHO cell proliferation by colony-forming assay; type: cell-based; settings: Cricetulus griseus
[8] = tested on: CHO; experiment: Inhibition of CHO cell proliferation by colony-forming assay; type: cell-based; settings: Cricetulus griseus
[9] = tested on: Drosophila melanogaster; experiment: Inhibition of Drosophila melanogaster DNA topoisomerase 2-mediated pBR322 DNA relaxation by agarose gel electrophoresis
[10] = tested on: SW480; experiment: Inhibition of human SW480 cell proliferation by MTT assay; type: functional, cell-based
[11] = Inhibition of mouse NIH/3T3 cell proliferation by MTT assay; type: cell-based; settings: NIH3T3
[12] = tested on: A-431; experiment: Inhibition of human A431 cell proliferation by MTT assay; type: functional, cell-based
[13] = tested on: EJ; experiment: Inhibition of human EJ cell proliferation by MTT assay; type: functional, cell-based
[14] = tested on: NCI-H460; experiment: Inhibition of human NCI-H460 cell proliferation by sulphorodhamine B assay; type: functional, cell-based
[15] = tested on: MCF7; experiment: Inhibition of human MCF7 cell proliferation by MTT assay; type: functional, cell-based
[16] = tested on: KB; experiment: Inhibition of human KB cell proliferation by MTT assay; type: functional, cell-based
[17] = tested on: HeLa; experiment: Inhibition of human HeLa cell proliferation; type: functional, cell-based
[18] = tested on: SK-MEL; experiment: Inhibition of human SK-MEL cell proliferation by MTT assay; type: functional, cell-based
[19] = Toxicity in ip dosed B6D2F1 mouse assessed as maximum tolerated dose after 28 days; type: organism-based; settings: in vivo
Summary of the method: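 Healthy mice, three per group, each given a single ip dose and observed for up to 28 days. The MTD index is the highest single dose given without causing any deaths in the group.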

[20] = tested on: MC3T3-E1; experiment: Inhibition of mouse MC3T3-E1 cell proliferation after 48 to 72 hrs; type: functional, cell-based

| pIC50 [2] | pIC50 [3] | pIC50 [4] | pIC50 [6] | Compound | pIC50 [1] | also measured |
| --- | --- | --- | --- | --- | --- | --- |
| 3.21 | 3.15 | 3.34 | 3.00 | CCCC(=O)OCC(=O)N1CCN(c2cc3c(cc2F)c(=O)c(C(=O)O)cn3C2CC2)CC1 | 3.23 | remaining at 144 h [5]: 100% |
| 3.39 | 3.36 | 3.34 | 3.01 | O=C(O)c1cn(C2CC2)c2cc(N3CCN(C(=O)CO)CC3)c(F)cc2c1=O | 3.53 |  |
| 3.57 | 3.75 | 3.43 | 3.55 | CC(=O)OCC(=O)N1CCN(c2cc3c(cc2F)c(=O)c(C(=O)O)cn3C2CC2)CC1 | 4.00 |  |
| 4.03 | 3.61 | 3.29 | 4.07 | CC(C)(C)C(=O)N1CCN(c2cc3c(cc2F)c(=O)c(C(=O)O)cn3C2CC2)CC1 | 4.17 |  |
| 4.06 | 4.14 | 4.19 | 3.50 | CCCCC(=O)N1CCN(c2cc3c(cc2F)c(=O)c(C(=O)O)cn3C2CC2)CC1 | 4.07 |  |

Second part, the molecule before the results:

| Compound | pIC50 [2] | pIC50 [3] | pIC50 [4] | pIC50 [6] | pIC50 [1] | also measured |
| --- | --- | --- | --- | --- | --- | --- |
| CCCCCCCCC(=O)N1CCN(c2cc3c(cc2F)c(=O)c(C(=O)O)cn3C2CC2)CC1 | 4.52 | 5.15 | 5.22 | 4.59 | 4.62 |  |
| CCCCCCCCC(=O)OCC(=O)N1CCN(c2cc3c(cc2F)c(=O)c(C(=O)O)cn3C2CC2)CC1 | 3.57 | 3.59 | 3.67 | 3.59 | 3.57 |  |
| O=C(O)c1cn(C2CC2)c2c(F)c(-c3ccc(O)cc3)c(F)cc2c1=O |  |  |  |  |  | pIC50 [7]: 4.92; pIC50 [8]: 5.05; Activity [9]: 60 µM |
| CCCCCCCCCCCCOC(=O)N1CCN(c2cc3c(cc2F)c(=O)c(C(=O)O)cn3C2CC2)CC1 | 3.46 | 3.66 | 3.56 | 3.70 | 4.03 |  |
| CCn1cc(C(=O)O)c(=O)c2cc(F)c(N3CCNCC3)cc21 [NORFLOXACIN] |  |  |  |  |  | pIC50 [10]: 3.77; pIC50 [11]: < 3.00; pIC50 [12]: 4.15; pIC50 [13]: 3.68; pIC50 [14]: 4.07; pIC50 [15]: 3.62; pIC50 [16]: 3.82; pIC50 [17]: 3.41; pIC50 [18]: 3.71 |
| O=C(O)c1cn(C2CC2)c2cc(-c3ccc(O)cc3)c(F)cc2c1=O |  |  |  |  |  | pIC50 [7]: 4.40; pIC50 [8]: 4.70; Activity [9]: 130 µM |
| CCCCCCC(=O)N1CCN(c2cc3c(cc2F)c(=O)c(C(=O)O)cn3C2CC2)CC1 | 3.10 | 3.11 | 3.09 | 3.12 | 3.14 | MTD at 672 h [19]: > 80 mg/kg; remaining at 144 h [5]: 100% |
| CCCCCCCCCCCC(=O)N1CCN(c2cc3c(cc2F)c(=O)c(C(=O)O)cn3C2CC2)CC1 | 4.35 | 5.40 | 5.15 | 3.97 | 4.74 |  |
| CCCCOC(=O)N1CCN(c2cc3c(cc2F)c(=O)c(C(=O)O)cn3C2CC2)CC1 | 4.28 | 5.05 | 4.38 | 4.85 | 4.51 | MTD at 672 h [19]: > 80 mg/kg; remaining at 144 h [5]: 100% |
| CCn1cc(C(=O)O)c(=O)c2cc(F)c(N3CCNC(C)C3)c(F)c21 (stereo unspecified) [LOMEFLOXACIN] |  |  |  |  |  | pIC50 [11]: 3.32; pIC50 [17]: 3.39 |
| CCCCCCCCCOC(=O)N1CCN(c2cc3c(cc2F)c(=O)c(C(=O)O)cn3C2CC2)CC1 | 4.52 | 4.52 | 4.42 | 4.46 | 3.55 |  |
| CCCCCCCCCCCCCCCC(=O)N1CCN(c2cc3c(cc2F)c(=O)c(C(=O)O)cn3C2CC2)CC1 |  |  |  |  |  | remaining at 144 h [5]: 100% |
| COc1c(N2CCNC(C)C2)c(F)cc2c(=O)c(C(=O)O)cn(C3CC3)c12 (stereo unspecified) [GATIFLOXACIN] |  |  |  |  |  | pIC50 [17]: 3.40 |
| C[C@H]1COc2c(N3CCN(C)CC3)c(F)cc3c(=O)c(C(=O)O)cn1c23 [LEVOFLOXACIN] |  |  |  |  |  | pIC50 [14]: 3.82; pIC50 [20]: 3.66 |
| O=C(O)c1cn(C2CC2)c2cc(N3CCN(C(=O)Cc4ccccc4)CC3)c(F)cc2c1=O | 4.39 | 3.61 | 4.54 | 4.49 | 4.47 |  |
